Assay results pooled from the literature.
Compare with care: the assays were run in different laboratories. Values after ≈ are worked out from the molar mass of the structure shown.

For `C[C@]1(O)CC[C@@]2(C)[C@@H](CC[C@@H]3[C@@H]2CC[C@]2(C)[C@@H]([N+](=O)[O-])CC[C@@H]32)C1`, the ED50 was over 100 mg/kg (6 Hz seizures; mouse; intraperitoneal).
`c1csc(-c2nnc3sc(Cc4ccc5c(c4)CCCC5)nn23)c1` gave an EC50 of over 12500 nM (Plasmodium falciparum; parasite growth, SYBR Green; 3D7; 72 h).
For `Cc1cc(NC2Cc3cc(F)c(F)cc3C2)n2nc(C(C)(F)F)nc2n1`, the EC50 was 21 nM (Plasmodium falciparum; parasite growth; HB3; drug-resistant strain, blood stage).
With `CC(C(=O)NOCc1ccccc1)c1cccc(C(OC(=O)NOCc2ccccc2)c2ccccc2)c1` (centres unmarked) the IC50 was 11000 nM (FM3A; cell growth or viability; 48 h).
With `CC(=O)c1c(Cc2ccccc2Cl)c[nH]c1C` the EC50 was 140 nM (Plasmodium falciparum; parasite growth, SYBR Green; 3D7).
The IC50 of `CC(C(=O)N1CCCC1)c1cccc(C(OC(=O)N2CCCC2)c2ccccc2)c1` (centres unmarked) is reported as 41000 nM (L1210; cell growth or viability; 48 h).
`Nc1ccc(C(=O)O)c(O)c1` has an MIC of 0.125 µg/mL (≈ 0.816 µM) (Mycobacterium tuberculosis variant bovis; microbial growth; BCG).
For `C[C@]12CC[C@@H](O)C[C@@H]1CC[C@@H]1[C@@H]2CC[C@]2(C)[C@@H]([N+](=O)[O-])CC[C@@H]12`, the ED50 was 5.3 mg/kg (6 Hz seizures; mouse; intraperitoneal).
`COc1cc2c(cc1OS(N)(=O)=O)CCN(Cc1cc(Br)c(OC)c(OC)c1)C2` has a GI50 of 22 nM (CNSSF-539; cell growth or viability, SRB).
For `NNC(=O)c1ccncc1`, the MIC was 6.3 µg/mL (≈ 45.9 µM) (Mycolicibacterium aurum; microbial growth, agar dilution).
The EC50 of `C[C@H]1[C@@H](O)O[C@@H]2O[C@@]3(C)CC[C@H]4[C@H](C)CC[C@@H]1[C@@]24OO3` is reported as 3.56 nM (Plasmodium falciparum; parasite growth, SYBR Green; 3D7).
`CCCCCCCCCCOc1cc2c(O)c(C(=O)OCC)cnc2cc1OCC` gave an IC50 of under 5.7 nM (Plasmodium falciparum; parasite growth, SYBR Green; FCR3; blood stage).
`CCCn1c(O)nnc1SCC(=O)Nc1cc(C(F)(F)F)ccc1Cl` gave an EC50 of 66.6 nM (Plasmodium falciparum; parasite growth, SYBR Green; 3D7).
`CC(C(=O)NCc1ccccc1)c1cccc(C(OC(=O)NCc2ccccc2)c2ccccc2)c1` (centres unmarked) gave an IC50 of 14000 nM (FM3A; cell growth or viability; 48 h).
